CHRM5 PAM: CHRM5 positive allosteric modulation | P08912 | CHO-K1 hM5, Fluo-8 calcium, ACh EC20 PAM; 0% = ACh EC20, 100% = ACh EC100 | activation, % at 3 µM | 0.3% of 360,000 active;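 active = activation above the run cutoff, the mean activation of all test compounds plus 3 SD, cut at about 18% in these data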
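system = human M5 receptor in CHO-K1 cells | compound = one concentration, 3 µM final (nominal) | schedule = Post-acetylcholine fluorescence recording 140 s | signal = Fluo-8 calcium dye fluorescence, kinetic read | benchmarks = low control EC20 acetylcholine (0%), high control EC100 acetylcholine (100%) | repeats = singlicate, one well per test compound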
CHRM4 PAM: CHRM4 positive allosteric modulation. 0.4% of 360,000 active. activation, % at 3 µM. P08173. CHO-K1 hM4/Gqi5, Fluo-8 calcium fluorescence, ACh EC20; 0% = ACh EC20, 100% = maximal ACh;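 active = activation above its plate's cutoff, the mean activation of sample wells plus 3 SD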
Target sequence (P08173 whole entry, looked up): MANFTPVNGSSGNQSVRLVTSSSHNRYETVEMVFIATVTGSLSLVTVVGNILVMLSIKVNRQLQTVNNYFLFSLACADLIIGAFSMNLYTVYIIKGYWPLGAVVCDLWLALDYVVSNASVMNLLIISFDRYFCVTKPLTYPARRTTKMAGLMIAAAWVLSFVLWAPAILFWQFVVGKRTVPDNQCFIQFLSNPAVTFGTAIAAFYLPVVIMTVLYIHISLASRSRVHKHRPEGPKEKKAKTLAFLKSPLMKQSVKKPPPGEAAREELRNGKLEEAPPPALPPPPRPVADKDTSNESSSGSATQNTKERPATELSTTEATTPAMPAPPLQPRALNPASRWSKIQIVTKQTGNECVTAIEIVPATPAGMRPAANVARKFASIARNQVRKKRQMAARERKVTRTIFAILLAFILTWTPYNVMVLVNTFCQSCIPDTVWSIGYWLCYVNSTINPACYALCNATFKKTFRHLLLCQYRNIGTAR
M4 ag: agonists of human muscarinic M4 receptor (CHRM4); P08173; CHO-K1 hM4/Gqi5, Fluo-8 calcium fluorescence; vehicle 0%, full acetylcholine response 100%; activation, % at 3 µM; 0.14% of 360,000 active; AID 624127;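 active = activation above the run mean over all test wells plus 3 SD, cut at about 32% in these data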;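 note: peak over basal fluorescence ratio per well then scaled between controls; 0% = DMSO wells and 100% = acetylcholine at EC100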
CHRM5 antagonist: blocks acetylcholine activation of human M5 receptor | inhibition, % at 3 µM | P08912 | AID 624040 | CHO-hM5 cells, Fluo-8 calcium fluorescence, ACh EC80 | 0.59% of 360,000 active;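 active = inhibition above a per-plate cutoff, the mean of that plate's test compounds plus 3 SD, cut at about 27% in these data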;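 note: 0% = acetylcholine EC80 with DMSO and 100% = DMSO without agonist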
CHRM4 antagonist: blocks acetylcholine activation of human M4 receptor; P08173; 0.73% of 360,000 active; CHO-hM4 cells, ACh EC80, Fluo-8 calcium fluorescence; inhibition, % at 3 µM;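 active = inhibition above its plate's cutoff, the mean inhibition of sample wells plus 3 SD, cut at about 27% in these data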;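 note: 0% = acetylcholine EC80 with DMSO and 100% = DMSO without agonist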
CHRM5 agonist: CHRM5 agonism in calcium assay | P08912 | CHO-K1 hM5 cells, Fluo-8 calcium fluorescence; 0% DMSO wells, 100% maximal acetylcholine response | 0.19% of 360,000 active | activation, % at 3 µM | AID 624037;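 active = activation above the run's mean over test compounds plus 3 SD, cut at about 23% in these data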;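 note: signal is peak over basal fluorescence ratio across the kinetic read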
Active calls of the source: *. Rows were chosen to be rich in hits. Some 1.8% of all compounds tested hit in one or more screens of this group.

SMILES	CHRM5 PAM	CHRM4 PAM	M4 ag	CHRM5 antagonist	CHRM4 antagonist	CHRM5 agonist
O=C(Cn1c(=O)oc2cc(S(=O)(=O)N3CCCCCC3)ccc21)NC1CCCCC1	0	17*	2	-7	-16	2
O=C(CCCN1CCC(c2ccccc2)C1)c1ccc2c(c1)OCCO2 (stereo not given)	-9	-15	4	11	27*	-5
O=[N+]([O-])c1cc(S(=O)(=O)NCCCN2CCOCC2)ccc1Cl	-2	-5	1	-5	-2	-1
O=S(=O)(c1ccccc1F)N1CCN(CCc2ccccc2)CC1	-4	-18	-2	-4	101*	-3
Cc1c(CCOC(=O)c2ccc(Cl)cc2Cl)sc[n+]1CC(=O)c1ccccc1	-46	-12	11	45*	44*	-7
O=c1c2ccccc2nnn1CSc1nnc(COc2ccc(Cl)cc2)n1Cc1ccco1	0	8	2	-3	-19	-2
c1ccc(Nc2ncnc3sc4c(c23)CCC4)cc1	5	20	-3	-15	0	0
Cc1ccc(S(=O)(=O)N2C[C@@H]3CCCC[C@@H]3[C@@H](C)[C@H]2c2cn(Cc3ccccc3)c3ncccc23)cc1	-4	-4	0	5	-4	-1
COc1ccc(N(CC(=O)N2CCOCC2)S(C)(=O)=O)cc1OC	-1	0	0	-2	-2	5
O=C(/C=C/c1ccccc1)N1c2ccccc2Sc2ccc(C(F)(F)F)cc21	7	29*	0	7	-7	2
CC(C)(C)C(=O)NC(=S)NNC(=O)c1ccc(Cl)cc1Cl	-33	-44	139*	36*	44*	98*
COC(=O)C1CCN(Cc2c(C(=O)N3C[C@@H](C)O[C@@H](C)C3)nc3ccc(Cl)cn23)CC1	19*	12	0	-18	-8	-2
COC(=O)c1ccc(NC(=S)NCCc2cccc(C)c2)cc1	-19	-19	14	28*	24	3
CC1(CCC(=O)O)C(=O)CCC2C1CCC1(C)C2CCC1(C)O (stereo not given)	1	9	-1	3	-4	1
CCCn1c(NC(=O)CN2C(=O)NC3(CCCCC3)C2=O)nc2ccccc21	2	-3	2	-4	-3	-1
CCN(CC)c1ccc(/C=C2\C(=O)c3ccc(C(=O)O)cc3C2=O)cc1	-21	-11	20	25	32*	32*
OC(c1ccccc1)(c1nc(-c2cc(F)cc(F)c2)cs1)C(F)(F)F (stereo not given)	-5	-7	0	-7	-9	0
O=C(Nc1nc2ccsc2c(=O)s1)c1ccc(F)cc1Cl	21*	2	1	-7	-4	3
COc1ccccc1CNC(=O)c1c(N)n(CCCN2CCOCC2)c2nc3ccccc3nc12	-12	-10	32	25	34*	5
Cc1ccc(C(=O)C2CCN(C(=S)NCCCOC(C)C)CC2)cc1	23*	6	4	-17	-17	7
CC(Sc1nnc(N)s1)C(=O)Nc1ccc2c(c1)OCO2 (stereo not given)	11	13	0	2	-17	4
O=C(CC1C(=O)NCCN1CC1CCCCC1)NCCCN1CCOCC1 (stereo not given)	-5	-3	1	18	0	-4
COc1ccc(NS(=O)(=O)c2cccc(C(=O)N/N=C/c3cn(-c4ccccc4)nc3-c3ccccc3)c2)cc1	-3	-20	1	11	51*	-2
C=CCNC(=O)c1c(O)c2cccc3c2n(c1=O)CCC3	43*	16*	6	25	22	6
c1ccc(-n2ncc3c(NCC4CCCO4)ncnc32)cc1 (stereo not given)	-17	-4	4	15	-1	-5
SMILES	CHRM5 PAM	CHRM4 PAM	M4 ag	CHRM5 antagonist	CHRM4 antagonist	CHRM5 agonist
Cc1cnc(NC(=O)CSc2nnc(-c3ccncc3)n2C2CCCCC2)s1	1	33*	1	-10	-5	-1
Cc1c(O)c(S(=O)c2ccccc2)c(=O)n(-c2ccccc2)c1-c1ccccc1 (stereo not given)	-3	-3	0	0	2	1
CCCCOc1cc(NCc2ccccc2)c2ncn(C(C)C)c2c1	13	29*	11	8	-23	13
O=C(/C=C/[C@H]1O[C@@H](n2cnc3c(NC(=O)c4ccccc4)ncnc32)[C@H](O)[C@@H]1O)N[C@@H](CO)Cc1c[nH]c2ccccc12	-2	-2	0	9	5	2
COc1ccc(C(O)(CCN2CCCCC2)C2CCCCC2)cc1 (stereo not given)	-23	-20	0	64*	75*	-11
CCc1nc2c(OCCn3cccc3)cccn2c1N(C)C(=O)c1ccco1	-5	-2	0	1	-2	0
O=C(NC(NNc1ccc([N+](=O)[O-])cc1)(C(F)(F)F)C(F)(F)F)c1ccccc1Cl	-12	-11	4	10	6	0
CN(C)CCCN(C(=O)c1cc(-c2cccs2)nc2ccccc12)c1nc2c(F)cccc2s1	5	-13	8	4	27*	-5
Cc1onc(-c2c(F)cccc2Cl)c1C(=O)Nc1cccc(S(=O)(=O)NC2=NCCC2)c1	3	10	5	-2	-13	1
NC(=O)C1CC(=O)N(c2ccc(OCc3ccc(Cl)c(Cl)c3)cc2)C1 (stereo not given)	-13	-6	16	28*	9	9
Cc1cccc(N2C(=O)c3cccc4c(N(C)CCO)ccc(c34)C2=O)c1	-17	-25	38*	23	21	42*
CCN(CC)C(=O)c1oc2ccc(S(=O)(=O)N3CC(C)CC(C)C3)cc2c1C (stereo not given)	-12	-6	11	30*	4	-2
C#CCOCCOCCOCCNc1nc(N2CCN(C(=O)CCCCCCCCCCNC(=O)[C@@H](CCC(=O)O)n3cc(CCCCCN)nn3)CC2)nc(N2CCN(C(=O)CCCCCCCCCCNC(=O)[C@H](CO)n3cc(CCCCCN)nn3)CC2)n1	-3	-4	1	1	7	1
COc1ccc(C)cc1Nc1n[n+](-c2ccccc2)c(-c2cc(OC)c(OC)cc2Br)s1	-3	10	1	22	-14	-8
Cc1cc(=O)[nH]c(SCC(=O)N2CCCCC2)n1	-1	2	1	8	-17	0
COc1ccc(CN(C)C(=O)c2cccc(Oc3ccccc3)c2)c(OC)c1OC	-13	-8	11	30*	3	-2
COCCNC(=S)N(C)[C@H]1C[C@H]2c3cc(Oc4ccccc4C)ccc3CCN2C(=O)[C@H]1[C@H](C)O	5	2	8	-7	-30	2
CCN(CC)C1=CC2=CC(=C(C#N)C#N)CCC2CC1 (stereo not given)	-23	-21	210*	61*	42*	384*
Cc1ccc(S(=O)(=O)N2CCOCC2)cc1C(=O)N1C(=O)c2cccc(N)c2C1=O	3	27*	1	-5	-26	-1
